Where a SMILES comes first, the peptide text is derived from it.
What was measured:
[1] = Plasma half life of compound reported; assay type: ADME, cell-free
Procedure, shortened: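 Peptide (0.5 mg) was incubated in 0.5 mL human serum at 37 °C. Aliquots were taken at 0-240 min, boiled at 90-95 °C for 5 min, diluted with water and centrifuged. Intact peptide was quantified by isocratic RP-HPLC at 220 nm, with peak area referenced to an internal serum peak and time 0 set at 100%. Half-life was read from the degradation time course.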

[2] = Compound was evaluated for the secretion of interleukin-6 (IL-6) by macrophages incubated in the presence of antigen Keyhole Limpet Hemocyanin (KLH) at concentration of 2 x 10E-8 M; assay type: functional
Procedure, shortened: (§1)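 Thioglycollate-elicited peritoneal macrophages from (BALB/c x C3H.eb)F1 mice (6-8 weeks), >90% pure, cultured at 10⁶/mL in DMEM for 48 h at 37 °C, 5% CO₂. Incubated 20 h in triplicate with KLH plus peptide (2 × 10^-7 to 2 × 10^-9 M). Pooled supernatants were assayed for IL-6 by B9 hybridoma proliferation ([³H]thymidine, 2-fold dilutions), giving arbitrary units with KLH alone set at 1000 units. Three experiments were averaged.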

[3] = Compound was evaluated for the secretion of interleukin-6 (IL-6) by macrophages incubated in the presence of antigen Keyhole Limpet Hemocyanin (KLH) at concentration of 2 x 10E-7 M; assay type: functional; procedure, shortened: as §1
[4] = Compound was evaluated for the secretion of interleukin-6 (IL-6) by macrophages incubated in the presence of antigen Keyhole Limpet Hemocyanin (KLH) at concentration of 2 x 10E-9 M; assay type: functional; procedure, shortened: as §1

SMILES | half-life [1] | Secretion [2] | Secretion [3] | Secretion [4] | T1/2 [1]
C[C@@H](O)[C@H](N)C(=O)N[C@@H](CCCCN)C(=O)N1CCC[C@H]1C(=O)N[C@]1(C(=O)O)C[C@@H](CN=C(N)N)C1 | 11 min | – | – | – | –
C[C@@H](O)[C@H](N)C(=O)N[C@]1(C(=O)N2CCC[C@H]2C(=O)N[C@@H](CCCN=C(N)N)C(=O)O)C[C@@H](CN)C1 | – | 54% | 68% | – | –
C[C@@H](O)[C@H](N)C(=O)NC1(C(=O)N2CCC[C@H]2C(=O)N[C@@H](CCCN=C(N)N)C(=O)O)CC(CCN)C1 (some centres undefined) | 13 min | – | – | – | –
NCCCC[C@H](NC(=O)[C@]1(N)C[C@H](CO)C1)C(=O)N1CCC[C@H]1C(=O)N[C@@H](CCCN=C(N)N)C(=O)O | – | 29% | 125% | – | –
C[C@@H](O)[C@H](N)C(=O)N[C@@H](CCCCN)C(=O)N1CCC[C@H]1C(=O)N[C@@H](CCCN=C(N)N)C(=O)O (H-TKPR-OH) | – | 42% | 78% | 32% | –
C[C@@H]1CC[C@]1(NC(=O)[C@H](CCCCN)NC(=O)[C@@H](N)[C@@H](C)O)C(=O)N[C@@H](CCCNC(=N)N)C(=O)O (stereo in doubt; 27) | – | – | 30% | – | –
C[C@@H]1CC[C@]1(NC(=O)[C@H](CCCCN)NC(=O)[C@@H](N)[C@@H](C)O)C(=O)N[C@@H](CCCNC(=N)N)C(=O)O (stereo in doubt; 27a) | 25 min | 95% | 141% | – | –
C[C@@H]1CC[C@]1(NC(=O)[C@H](CCCCN)NC(=O)[C@@H](N)[C@@H](C)O)C(=O)N[C@@H](CCCNC(=N)N)C(=O)O (stereo in doubt; 27b) | – | – | – | – | 15 min

— ChEMBL document CHEMBL1129419, “1-Aminocyclobutanecarboxylic acid derivatives as novel structural elements in bioactive peptides: application to tuftsin analogs” (J Med Chem, 1996)
